Results reported in ChEMBL document CHEMBL1153139, “CD4 mimics targeting the mechanism of HIV entry” (Bioorg Med Chem Lett, 2010).
pIC50, pKd: −log10 of the molar value. The source made the active and inactive calls. The rule behind the calls is not given here.

Legend:
[1] = test system: Human immunodeficiency virus 1; experiment: Antiviral activity against HIV1 3B laboratory isolate assessed as inhibition of virus-induced cytopathogenicity by MTT assay; format: functional, organism-based; conditions: Human immunodeficiency virus 1, 3B
In short: (§1)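 Infection of PM1/CCR5 cells; tropism/subtype of each strain: IIIB X4 Sub B, 89.6 dual Sub B, KYAG and fTOI R5 Sub B (primary isolates). Viability read by MTT. […] Means of at least three experiments; tested up to 100 uM.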

[2] = test system: Human immunodeficiency virus 1; experiment: Antiviral activity against HIV1 89.6 laboratory isolate assessed as inhibition of virus-induced cytopathogenicity by MTT assay; format: functional, organism-based; conditions: Human immunodeficiency virus 1, isolate 89.6; in short: as §1
[3] = test system: Human immunodeficiency virus 1; experiment: Antiviral activity against HIV1 fTOI primary isolate assessed as inhibition of virus-induced cytopathogenicity by MTT assay; format: functional, organism-based; conditions: Human immunodeficiency virus 1, fTOI; in short: as §1
[4] = test system: Human immunodeficiency virus 1; experiment: Antiviral activity against HIV1 KYAG primary isolate assessed as inhibition of virus-induced cytopathogenicity by MTT assay; format: functional, organism-based; conditions: Human immunodeficiency virus 1, KYAG; in short: as §1
[5] = Cytotoxicity against mock-infected CCR5 expressing human PM1 cells by MTT assay; format: cell-based
PM1 = experiment: Inhibition of gp120 binding to CD4 in HIV1 JR-FL infected human PM1 cells assessed as binding of anti-envelope CD4-induced monoclonal antibody 4C11 to envelope expressing cell surface at 100 uM pretreated 15 mins before 4C11 addition by FACS analysis; format: cell-based; conditions: Human immunodeficiency virus 1
In short: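 PM1 cells chronically infected with JR-FL (R5, Sub B) preincubated 15 min with compound at 100 uM (sCD4 11 nM as reference), then anti-HIV-1 mAb 4C11 at 4 °C for 15 min. After PBS wash, stained with FITC goat anti-human IgG; flow cytometry on gated PM1 cells, anti-CD19 control antibody; read as 4C11 mean fluorescence intensity. Minimum two independent experiments.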

[6] = Inhibition of HIV1 gp120 binding to CD4; design: species or system Human immunodeficiency virus 1

pKd [6]	SMILES	pIC50 [1]	pIC50 [2]	pIC50 [3]	pIC50 [4]	CC50 [5] [µM]	Activity (PM1)
	CC1(C)CC(NC(=O)C(=O)Nc2ccc(Cl)cc2)CC(C)(C)N1	5.10	5.00	5.30	< 4.52	170	Active
	CC1(C)CC(NC(=O)C(=O)Nc2ccc(F)cc2)CC(C)(C)N1	4.21	4.09		< 4.00	320	
	COc1ccc(NC(=O)C(=O)NC2CC(C)(C)NC(C)(C)C2)cc1	< 4.00	< 4.00		< 4.00	340	
	CC1(C)CC(NC(=O)C(=O)Nc2ccc(C(F)(F)F)cc2)CC(C)(C)N1		4.57			72	
	Cc1ccc(NC(=O)C(=O)NC2CC(C)(C)NC(C)(C)C2)cc1	4.64	4.39	4.80	4.29		Active
	CC1(C)CC(NC(=O)C(=O)Nc2ccccc2)CC(C)(C)N1	< 4.00	< 4.00	4.09	< 4.00	350	inactive
5.66	CC1(C)CC(NC(=O)C(=O)Nc2ccc(Br)cc2)CC(C)(C)N1	5.40	5.05			150	
	CC1(C)CC(NC(=O)C(=O)Nc2ccc([N+](=O)[O-])cc2)CC(C)(C)N1		4.38			230	
